Laboratory results published in PMC6267549 (Clinical Pharmacokinetics, 2018).
Entries after “also recorded” stand apart in the source; their conditions may differ. Where two headings read alike, the source gives them in different places.

What was measured:
[1] = SNAC plasma pharmacokinetics after ten once-daily doses of oral semaglutide; assay type: in vivo, human; conditions: for tmax,Day10: median (minimum, maximum)
In short: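 Oral tablets (300 mg SNAC) given once daily, 5 mg semaglutide days 1–5 then 10 mg days 6–10, with 120 mL water after >6 h fast and no intake for 30 min after. K3EDTA plasma sampled, including extra points within 24 h after last dose, stored at -20 °C. SNAC measured by LC-MS/MS after in-line solid-phase preparation against an analogue IS (5.00-2000 ng/mL, fivefold dilution above). AUC24 by linear trapezoid; Cmax and tmax observed.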

[2] = Semaglutide and SNAC urine bioanalysis / renal clearance; assay type: in vivo, human; conditions: for CLR: based on 0–36 h after the tenth dosing, geometric mean (CV)
In short: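 Urine collected pre-dose day 1 and fractionated over set intervals on days 10–11 after the tenth dose, then stored at -20 °C. 1% Triton X-100 added, 1 part per 9 parts urine. Semaglutide and SNAC quantified by the plasma LC-MS/MS methods with ranges corrected by 1.111. Renal clearance derived over 0–36 h after the tenth dose.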

[3] = Effect of haemodialysis on semaglutide and SNAC exposure in subjects with ESRD; assay type: in vivo, human
In short: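 ESRD subjects on haemodialysis three times weekly, started right after dosing (blood flow 500-600 mL/min, ultrafiltration 0-23 mL/min, low- or high-flux membranes). Semaglutide: observed AUC 144–148 h during day-16 dialysis divided by predicted AUC, with λz taken from inter-dialysis plasma levels at 76, 96, 120 and 144 h. SNAC: AUC4 on dialysis day 9 vs non-dialysis day 10, compared by log-scale linear model (dialysis, subject fixed).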

[4] = assay type: in vivo, human; conditions: once-daily oral semaglutide, not characterised in the trial
In short: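 Ten once-daily oral doses given, 5 mg for 5 days then 10 mg for 5 days, fasted. Plasma sampled pre-dose and to 504 h after the last dose, K3EDTA, stored at -20 °C. Semaglutide measured by LC-MS/MS after protein precipitation (0.729-60.8 nmol/L, 1/concentration² weighting). t½ = ln(2)/λz, with λz from log-linear regression on the terminal phase.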

[5] = subcutaneous administration; humans; cited from earlier work
[6] = subcutaneous administration; monkeys; cited from earlier work
[7] = subcutaneous administration; rats; cited from earlier work
[8] = mild renal impairment vs normal renal function
[9] = moderate renal impairment vs normal renal function
[10] = severe renal impairment vs normal renal function

O=C([O-])CCCCCCCNC(=O)c1ccccc1O.[Na+] [SNAC, sodium N-(8-[2-hydroxybenzoyl]amino) caprylate]
AUC24,Day10 ([1]; ESRD (n = 11), after tenth dose, geometric mean (CV)): 1471.4 (27.0) nmol·h/L
tmax,Day10 ([1]; ESRD (n = 11), after tenth dose): 0.83 (0.17, 5.00) h
estimated ratio Cmax,Day10 ([1]; ESRD vs normal renal function): 0.79
estimated ratio of the AUC24,Day10 ([1]; ESRD vs normal renal function): 1.32
AUC24,Day10 ([1]; mild renal impairment (n = 12), after tenth dose, geometric mean (CV)): 1311.6 (31.5) nmol·h/L
tmax,Day10 ([1]; mild renal impairment (n = 12), after tenth dose): 0.58 (0.33, 2.50) h
estimated ratio Cmax,Day10 [1, 8]: 0.94
estimated ratio of the AUC24,Day10 [1, 8]: 1.19
AUC24,Day10 ([1]; moderate renal impairment (n = 12), after tenth dose, geometric mean (CV)): 1335.9 (34.6) nmol·h/L
tmax,Day10 ([1]; moderate renal impairment (n = 12), after tenth dose): 0.67 (0.33, 6.00) h
estimated ratio Cmax,Day10 [1, 9]: 0.70
estimated ratio of the AUC24,Day10 [1, 9]: 1.30
AUC24,Day10 ([1]; normal renal function (n = 24), after tenth dose, geometric mean (CV)): 1028.8 (29.2) nmol·h/L
tmax,Day10 ([1]; normal renal function (n = 24), after tenth dose): 0.75 (0.33, 3.00) h
Cmax ([1]; read-out: Cmax,Day10, ESRD (n = 11), after tenth dose, geometric mean (CV)): 936 nM
AUC24,Day10 ([1]; severe renal impairment (n = 12), after tenth dose, geometric mean (CV)): 1522.8 (31.8) nmol·h/L
tmax,Day10 ([1]; severe renal impairment (n = 12), after tenth dose): 0.67 (0.17, 1.00) h
estimated ratio Cmax,Day10 [1, 10]: 1.06
estimated ratio of the AUC24,Day10 [1, 10]: 1.49
CLR ([2]; ESRD (n = 11)): 0.01 (508.51) L/h
CLR ([2]; mild renal impairment (n = 12)): 0.08 (87.88) L/h
CLR ([2]; moderate renal impairment (n = 12)): 0.09 (92.63) L/h
CLR ([2]; normal renal function (n = 24)): 0.06 (104.33) L/h
CLR ([2]; severe renal impairment (n = 12)): 0.04 (98.22) L/h
estimated ratio of AUC4 on day 9 during haemodialysis to AUC4 on day 10 ([3]; haemodialysis vs no haemodialysis): 0.95

CC[C@H](C)[C@H](NC(=O)[C@H](Cc1ccccc1)NC(=O)[C@H](CCC(=O)O)NC(=O)[C@H](CCCCNC(=O)COCCOCCNC(=O)COCCOCCNC(=O)CC[C@H](NC(=O)CCCCCCCCCCCCCCCCC(=O)O)C(=O)O)NC(=O)[C@H](C)NC(=O)[C@H](C)NC(=O)[C@H](CCC(N)=O)NC(=O)CNC(=O)[C@H](CCC(=O)O)NC(=O)[C@H](CC(C)C)NC(=O)[C@H](Cc1ccc(O)cc1)NC(=O)[C@H](CO)NC(=O)[C@H](CO)NC(=O)[C@@H](NC(=O)[C@H](CC(=O)O)NC(=O)[C@H](CO)NC(=O)[C@@H](NC(=O)[C@H](Cc1ccccc1)NC(=O)[C@@H](NC(=O)CNC(=O)[C@H](CCC(=O)O)NC(=O)C(C)(C)NC(=O)[C@@H](N)Cc1cnc[nH]1)[C@@H](C)O)[C@@H](C)O)C(C)C)C(=O)N[C@@H](C)C(=O)N[C@@H](Cc1c[nH]c2ccccc12)C(=O)N[C@@H](CC(C)C)C(=O)N[C@H](C(=O)N[C@@H](CCCNC(=N)N)C(=O)NCC(=O)N[C@@H](CCCNC(=N)N)C(=O)NCC(=O)O)C(C)C [semaglutide]
time to reach steady state (predicted) [4]: 4–5 weeks
detection in urine ([2]; urine samples days 10–11, except one subject in the ESRD group): not detected in urine; also recorded: not generally detected
AUC144–148 h,dial/AUC144–148 h,pred (estimated ratio) ([3]; observed during haemodialysis (day 16) over predicted): 0.97
intact semaglutide in urine, of the administered dose [5]: 3.1%
intact semaglutide in urine [6]: not detected
intact semaglutide in urine, of the administered dose [7]: less than 1%
